A selection: hits, their analogues and other compounds. The true share with any hit is near 2.9%.
S100A4 inh HTS: inhibitors of S100A4-myosin IIA peptide binding, primary screen, biochemical, fluorescence polarization, TAMRA-MyoIIA peptide; inhibition, % at 10.7 µM; 360,000 tested, 0.14% active;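 active = mean inhibition of at least 70% across replicates, with every replicate also reaching that level; inconclusive = mean inhibition reaches 70% but some replicates fall short; inactive = mean inhibition below 70%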
Target sequence (P26447 whole entry, looked up): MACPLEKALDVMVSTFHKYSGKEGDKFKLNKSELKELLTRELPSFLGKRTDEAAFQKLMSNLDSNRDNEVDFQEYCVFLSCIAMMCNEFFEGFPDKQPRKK
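Compound dosing: one dose per compound; test system: human S100A4 monomer with TAMRA-labelled myosin IIA peptide; probe or stimulus: TAMRA-labelled myosin IIA heavy-chain peptide probe, 5 nM; medium: HEPES buffer with Ca2+, pH 7.2; schedule: 5 min incubation before reading; benchmarks: neutral control DMSO, positive control TFP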
Statin myotox sup: suppressors of statin myotoxicity in C2C12 myotubes, primary screen, cell-based, single point, plate reader; C2C12 myotubes + simvastatin, ATP luminescence, 48 h; scaled: DMSO 0, geranylgeraniol control 100; rescue of ATP level, % at 7.49 µM; 330,000 tested, 0.78% active; AID 602340, 2012;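 active = mean ATP rescue above about 67%, or every replicate alone reaching that limit, limit read from the data, passing the limit was not always enough; inconclusive = no clear call, values can overlap the other calls; inactive = mean under the limit and some replicate under it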;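 also: myotubes were challenged with 10 µM simvastatin during compound exposure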
PGC1a acetyl inh: inhibitors of PGC1a acetylation signal, primary screen, cell-based, U2OS, AlphaScreen, inhibitor mode; AlphaScreen anti-acetyl-lysine; with virally co-expressed GCN5 acetyltransferase; inhibition, % at 15.6 µM; 350,000 tested, 0.17% active;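 active = every replicate shows inhibition of at least 40%; inconclusive = mean inhibition at least 40% but some replicate below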
DENV2 CPE: inhibitors of DENV2 cytopathic effect, primary screen, cell-based, plate reader, single concentration; DENV2-infected cells, cytopathic effect rescue; CPE inhibition, % at 9.99 µM; 350,000 tested, 1.7% active; in the data active = CPE inhibition above about 20%, passing the limit was not always enough; inconclusive = no clear call, values can overlap the other calls; tested in BHK-21 cells
SIRT5 block: SIRT5 desuccinylase inhibitors, primary screen, biochemical, fluorescence imaging, single point, set 5. 330,000 tested, 1.1% active. Purified SirT5, succinyl-peptide AMC, trypsin-coupled fluorescence. inhibition, % at 15 µM. NAD-dependent protein deacylase sirtuin-5, mitochondrial (Homo sapiens), Q9NXA8; in the data active = inhibition above about 15%; inconclusive = no clear call, values can overlap the other calls
Target sequence (Q9NXA8 whole entry, looked up): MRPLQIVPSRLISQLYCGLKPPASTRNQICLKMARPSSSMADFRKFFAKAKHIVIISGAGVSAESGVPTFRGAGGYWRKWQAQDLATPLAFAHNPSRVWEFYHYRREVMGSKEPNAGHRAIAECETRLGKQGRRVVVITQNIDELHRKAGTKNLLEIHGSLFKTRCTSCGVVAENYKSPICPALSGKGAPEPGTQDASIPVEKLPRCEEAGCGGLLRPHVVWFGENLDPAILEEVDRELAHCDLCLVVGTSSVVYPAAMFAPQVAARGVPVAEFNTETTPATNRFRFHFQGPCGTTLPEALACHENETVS
Hits are given with their value; 0 = inactive; ? = inconclusive; - = no result shown; ! = repeats disagree.

SMILES	S100A4 inh HTS	Statin myotox sup	PGC1a acetyl inh	DENV2 CPE	SIRT5 block
Cc1cc(NC(=O)COC(=O)C2CCN(C(=O)c3ccc(Cl)cc3)CC2)no1	-	111	0	-	-
CC(=O)Nc1ccc(NC(=O)C(C)n2nc(C)c([N+](=O)[O-])c2C)cc1 (centres undefined)	0	0	0	0	28
C(/C=C/c1ccco1)=N/N1CCN(c2ccccc2)CC1	-	0	0	-	-
COc1ccc(S(=O)(=O)Nc2ccc3c(c2)C(=O)N([C@H](C)CO)C[C@H](C)[C@H](CN(C)Cc2ccc(Cl)c(Cl)c2)OCCCC[C@@H](C)O3)cc1	-	78.8	0	41.5	-
C[C@H](CO)N1C[C@H](C)[C@H](CN(C)Cc2ccncc2)Oc2ccc(NC(=O)CCCCCC(=O)Nc3ccccc3N)cc2C1=O	0	-	0	0	-
Cn1c(=O)c2c(nc(OCCc3ccccc3)n2C)n(C)c1=O	0	0	-	0	26
C[C@H](CO)N1C[C@H](C)[C@H](CN(C)C(=O)NC2CCCCC2)OCc2ccccc2-c2ccccc2C1=O	0	0	0	0	0
Oc1ccccc1/C=N/Nc1nc2ccccc2o1	0	0	41.2	0	0
COc1cc(-c2noc(-c3ccccc3C(=O)NCc3ccco3)n2)cc(OC)c1OC	-	100	0	-	-
Cc1cc(=O)[nH]c(SCC(=O)Nc2c(C)n(C)n(-c3ccccc3)c2=O)n1	0	0	0	?	0
N#CC1CN(Cc2ccccc2)CN(Cc2ccccc2)C1	0	-	-	0	0
Cc1ccc(/C=C2\C(=N)N3N=C(CC(=O)N4CCCCC4)SC3=NC2=O)cc1	0	0	0	0	0
OC[C@@H]1[C@@H](c2ccc(C#CC3(O)CCCC3)cc2)[C@@H]2CN(Cc3ccccc3F)CCCCN12	0	-	0	0	0
COCCNC(=O)CN1C(=O)NC2(CCCCCC2)C1=O	0	-	-	0	16.9
Cc1c(NC(=O)c2ccc(NC(=O)C3CC3)cc2)cccc1C(=O)O	0	0	-	0	19.8
C[C@@H]1CN([C@H](C)CO)S(=O)(=O)c2ccc(C#CC3CC3)cc2O[C@H]1CN(C)Cc1ccccc1	0	0	0	-	0
C[C@H](CO)N1C[C@H](C)[C@@H](CN(C)S(=O)(=O)c2cccc(F)c2)Oc2ncc(C#CC3CCCCC3)cc2C1=O	0	0	0	0	30
CC(C)NC(=O)CSCc1cccc(Br)c1	0	0	0	0	19
CC(C)NC(=O)NCC[C@@H]1CC[C@H](NC(=O)CCN2CCCCC2)[C@@H](CO)O1	0	0	0	0	0
C[C@H](CO)N1C[C@H](C)[C@H](CN(C)Cc2ccc(C(=O)Nc3ccccc3N)cc2)Oc2ccc(NC(=O)Nc3cccc4ccccc34)cc2CC1=O	0	240	0	0	0
N=C1/C(=C\c2ccc(Br)o2)C(=O)N=C2SC(CC(=O)N3CCOCC3)=NN12	0	0	0	0	27.7
C[C@@H]1CN([C@H](C)CO)C(=O)c2cc(NC(=O)C3CCCCC3)ccc2O[C@H]1CN(C)C(=O)Nc1ccc(F)cc1	0	0	-	55	0
C/C=C/c1ccc([C@H]2[C@H](CO)N[C@H]2CN(CC(C)C)C(=O)c2ccccn2)cc1	0	0	0	0	0
COc1ccc(CNC(=O)C(c2ccco2)N(Cc2cccs2)C(=O)Cc2cccs2)cc1 (centres undefined)	-	0	0	-	-
C=C(C(=O)O)C(CCCCCC)C(=O)O (centres undefined)	0	0	0	90	0
SMILES	S100A4 inh HTS	Statin myotox sup	PGC1a acetyl inh	DENV2 CPE	SIRT5 block
C[C@@H]1CN([C@H](C)CO)S(=O)(=O)c2ccc(-c3ccccc3F)cc2O[C@@H]1CN(C)Cc1ccncc1	0	0	0	0	0
CN1CCN(C(=O)C[C@H]2CC[C@H]3[C@@H](COC[C@@H](O)CN3S(=O)(=O)c3cccc(Cl)c3)O2)CC1	0	0	0	76	0
Cc1cccc(Nc2ncnc3onc(-c4cccc(Cl)c4)c23)c1C	0	0	0	0	0
COc1ccc(C[C@H]2CCn3cc(nn3)COC[C@H](CC(C)C)NC2=O)cc1	0	-	-	0	0
O=C(NCc1ccco1)C(c1ccc(F)cc1)N(Cc1cccnc1)C(=O)Cn1nnc2ccccc21 (centres undefined)	-	102	0	-	-
Nc1nc2c(ncn2[C@@H]2O[C@H](C(=O)NCCCc3ccccc3)[C@@H](O)[C@H]2O)c(=O)[nH]1	0	-	-	0	0
CO[C@@H]1CC[C@H]2CCN(C)C(=O)[C@@H](C)N(C)C(=O)c3cc(C#N)ccc3OC[C@@H]1O2	0	0	-	0	0
COc1ccc(NC(=O)c2cc3ccccc3cc2O)cc1	0	0	0	46.0	0
CCCC(CCC(=O)Nc1cccc([N+](=O)[O-])c1)C(=O)O (centres undefined)	0	0	0	0	0
O=C1[C@@H](Oc2ccccc2)[C@@H](c2ccncc2)N1c1ccccc1	0	0	0	47	0
O=C(C[C@@H]1CC[C@H]2[C@@H](COC[C@@H](O)CN2S(=O)(=O)c2cccc(Cl)c2)O1)N1CCOCC1	0	0	0	24	0
CC(C)NC(=O)N(C)C[C@@H]1OCCCC[C@H](C)Oc2ccc(NC(=O)NC3CCCCC3)cc2C(=O)N([C@@H](C)CO)C[C@@H]1C	0	0	0	0	0
CCN(CC)CCNC(=O)c1ccc2c(c1NCCO)C(=O)c1ccccc1C2=O	0	-	92	0	0
CCc1ccccc1Nc1nc(N)nc(CSCC(=O)Nc2ccc(C)c(C)c2)n1	0	-	0	0	16
CS(=O)(=O)N1CCc2cc(C(=O)N3CCN(c4ccc(F)cc4)CC3)ccc21	0	0	0	0	0
COc1ccccc1NC(=O)NC1(C(=O)N2CCCCCC2)CCCCC1	-	106	0	-	-
COc1ccc2c3c(n(C)c2c1)[C@H](CO)N(Cc1nccs1)CC31CCN(C(C)=O)CC1	-	-	0	27	-

Bioassay records from PubChem.
